Laboratory results from ChEMBL document CHEMBL1130166, “Synthesis and pharmacological characterization of 3-[2-((3aR,9bR)-cis-6-methoxy-2,3,3a,4,5,9b-hexahydro-1H-benz[e] isoindol-2-yl)ethyl]pyrido-[3',4':4,5]thieno[3,2-d]pyrimidine-2,4 (1H,3H)-dione (A-131701): a uroselective alpha 1A adrenoceptor antagonist for the symptomatic treatment of benign …” (J Med Chem, 1997).

How the values were obtained:
D(2) dopamine receptor = D(2) dopamine receptor (Homo sapiens, UniProt P14416); experiment: Binding affinity against Dopamine receptor D2 using [3H]spiroperidol as radioligand
[1] = target: T1, Alpha-1D adrenergic receptor (Homo sapiens, UniProt P25100); experiment: Binding affinity against human adrenergic receptor subtype Alpha-1D adrenergic receptor using [3H]prazosin as radioligand
T1 sequence (P25100 whole entry): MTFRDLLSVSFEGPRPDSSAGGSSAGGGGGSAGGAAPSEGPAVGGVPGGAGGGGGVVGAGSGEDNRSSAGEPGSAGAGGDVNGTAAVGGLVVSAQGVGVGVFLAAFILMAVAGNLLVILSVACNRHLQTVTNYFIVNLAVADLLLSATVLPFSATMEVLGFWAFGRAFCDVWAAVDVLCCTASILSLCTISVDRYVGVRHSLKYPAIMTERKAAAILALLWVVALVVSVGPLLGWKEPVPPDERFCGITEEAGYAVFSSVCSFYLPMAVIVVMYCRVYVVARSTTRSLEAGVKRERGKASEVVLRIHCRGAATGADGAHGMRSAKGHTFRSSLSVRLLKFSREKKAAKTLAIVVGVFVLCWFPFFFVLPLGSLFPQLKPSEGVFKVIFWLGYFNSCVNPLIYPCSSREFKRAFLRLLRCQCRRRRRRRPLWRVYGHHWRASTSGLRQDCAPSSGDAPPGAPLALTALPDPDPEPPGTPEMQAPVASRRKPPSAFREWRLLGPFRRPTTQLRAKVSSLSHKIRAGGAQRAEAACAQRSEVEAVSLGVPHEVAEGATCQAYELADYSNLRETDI

[2] = target: 5-hydroxytryptamine receptor 2A (Bos taurus, UniProt Q75Z89); experiment: Binding affinity against 5-hydroxytryptamine 2 receptor using [3H]ketanserin as radioligand
Rattus norvegicus = experiment: Compound was tested for selectivity in a challenge spontaneously hypertensive rat (SHR) model using an ascending iv dose paradigm
[3] = target: T2, Alpha-2C adrenergic receptor (Homo sapiens, UniProt P18825); experiment: Binding affinity against human Alpha-2C adrenergic receptor using [3H]rauwolscine as radioligand
T2 sequence (P18825 whole entry): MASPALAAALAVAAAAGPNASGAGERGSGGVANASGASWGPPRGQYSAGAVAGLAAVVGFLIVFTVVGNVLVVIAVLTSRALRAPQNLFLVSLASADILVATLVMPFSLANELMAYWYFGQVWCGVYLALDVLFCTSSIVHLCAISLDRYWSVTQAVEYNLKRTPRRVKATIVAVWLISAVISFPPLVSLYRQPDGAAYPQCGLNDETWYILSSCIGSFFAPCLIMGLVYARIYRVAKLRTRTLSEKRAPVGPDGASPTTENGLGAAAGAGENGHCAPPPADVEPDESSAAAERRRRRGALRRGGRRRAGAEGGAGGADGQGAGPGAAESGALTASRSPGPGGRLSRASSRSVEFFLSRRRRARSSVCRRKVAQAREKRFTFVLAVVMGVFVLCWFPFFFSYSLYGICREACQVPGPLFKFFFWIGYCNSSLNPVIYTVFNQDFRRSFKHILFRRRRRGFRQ

[4] = target: T3, 5-hydroxytryptamine receptor 1F (Rattus norvegicus, UniProt P30940); experiment: Binding affinity against 5-hydroxytryptamine 1 receptor using [3H]5-HT as radioligand
T3 sequence (P30940 whole entry): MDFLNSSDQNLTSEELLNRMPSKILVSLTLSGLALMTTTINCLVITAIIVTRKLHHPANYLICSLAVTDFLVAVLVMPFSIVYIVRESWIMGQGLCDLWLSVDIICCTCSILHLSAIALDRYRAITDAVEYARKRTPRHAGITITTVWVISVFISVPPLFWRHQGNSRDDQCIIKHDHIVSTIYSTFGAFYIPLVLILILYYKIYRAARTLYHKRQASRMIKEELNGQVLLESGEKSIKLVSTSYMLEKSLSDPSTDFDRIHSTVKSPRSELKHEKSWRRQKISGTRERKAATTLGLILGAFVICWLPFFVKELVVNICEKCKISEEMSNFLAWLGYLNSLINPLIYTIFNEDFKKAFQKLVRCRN

D(1A) dopamine receptor = D(1A) dopamine receptor (Mus musculus, UniProt Q61616); experiment: Binding affinity against Dopamine receptor D1 using [3H]SCH-23390 as radioligand
[5] = target: T4, Alpha-2A adrenergic receptor (Homo sapiens, UniProt P08913); experiment: Binding affinity against human adrenergic receptor subtype Alpha-2A adrenergic receptor using [3H]rauwolscine as radioligand
T4 sequence (P08913 whole entry): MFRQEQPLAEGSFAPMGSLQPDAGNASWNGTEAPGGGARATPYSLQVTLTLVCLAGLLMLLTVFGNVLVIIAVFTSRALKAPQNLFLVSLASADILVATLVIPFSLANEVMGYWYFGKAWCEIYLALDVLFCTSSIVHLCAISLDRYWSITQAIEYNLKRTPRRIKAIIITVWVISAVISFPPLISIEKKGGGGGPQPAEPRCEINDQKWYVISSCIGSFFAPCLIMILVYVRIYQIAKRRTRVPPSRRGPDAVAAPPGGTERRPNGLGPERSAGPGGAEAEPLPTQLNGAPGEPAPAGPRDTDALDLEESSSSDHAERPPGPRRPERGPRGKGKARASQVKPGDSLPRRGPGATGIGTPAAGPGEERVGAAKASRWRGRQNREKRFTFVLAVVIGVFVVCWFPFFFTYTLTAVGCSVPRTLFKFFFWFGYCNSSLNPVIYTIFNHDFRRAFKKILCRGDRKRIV

[6] = target: T5, Alpha-2B adrenergic receptor (Rattus norvegicus, UniProt P19328); experiment: Binding affinity against rat Alpha-2B adrenergic receptor using [3H]rauwolscine as radioligand
T5 sequence (P19328 whole entry): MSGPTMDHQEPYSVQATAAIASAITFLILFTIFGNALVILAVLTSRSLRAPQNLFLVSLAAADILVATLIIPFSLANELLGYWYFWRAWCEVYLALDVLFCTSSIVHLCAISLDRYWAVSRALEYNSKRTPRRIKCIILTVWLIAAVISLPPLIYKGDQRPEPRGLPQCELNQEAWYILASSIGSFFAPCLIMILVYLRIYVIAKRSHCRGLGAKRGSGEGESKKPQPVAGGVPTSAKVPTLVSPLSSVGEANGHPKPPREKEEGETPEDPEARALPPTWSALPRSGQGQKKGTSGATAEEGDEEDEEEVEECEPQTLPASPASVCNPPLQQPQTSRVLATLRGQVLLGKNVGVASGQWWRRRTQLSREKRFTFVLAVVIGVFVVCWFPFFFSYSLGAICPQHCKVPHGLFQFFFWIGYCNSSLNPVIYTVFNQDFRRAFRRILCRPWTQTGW

[7] = target: T6, Alpha-1B adrenergic receptor (Rattus norvegicus, UniProt P15823); experiment: In vitro antagonism against Alpha-1B adrenergic receptor using phenylephrine (PE) challenge in rat spleen; type: functional, tissue-based; conditions: read-out: pA2 (converted)
T6 sequence (P15823 whole entry): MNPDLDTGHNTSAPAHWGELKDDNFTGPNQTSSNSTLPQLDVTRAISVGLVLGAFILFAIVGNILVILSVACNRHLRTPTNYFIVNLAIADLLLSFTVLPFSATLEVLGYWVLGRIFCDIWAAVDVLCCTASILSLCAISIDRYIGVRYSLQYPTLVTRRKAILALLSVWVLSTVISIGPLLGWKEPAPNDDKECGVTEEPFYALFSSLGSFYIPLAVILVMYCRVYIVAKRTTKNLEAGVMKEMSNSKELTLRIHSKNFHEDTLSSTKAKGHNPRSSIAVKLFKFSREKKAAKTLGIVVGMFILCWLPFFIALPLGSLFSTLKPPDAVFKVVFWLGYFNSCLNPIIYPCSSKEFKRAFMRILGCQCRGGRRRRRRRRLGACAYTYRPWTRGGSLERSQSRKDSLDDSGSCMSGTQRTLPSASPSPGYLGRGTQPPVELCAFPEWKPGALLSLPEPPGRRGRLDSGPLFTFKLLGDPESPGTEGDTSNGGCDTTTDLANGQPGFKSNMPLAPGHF
Summary of the method: (§1)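 Agonist concentration-response curves were run on the isolated tissue, then repeated in the presence of increasing concentrations of antagonist. pA2 was obtained by Schild analysis.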

[8] = target: T7, Alpha-1D adrenergic receptor (Rattus norvegicus, UniProt P23944); experiment: In vitro antagonism against Alpha-1D adrenergic receptor using phenylephrine (PE) challenge in rat aorta; type: functional, tissue-based; conditions: read-out: pA2 (converted); summary of the method: as §1
T7 sequence (P23944 whole entry): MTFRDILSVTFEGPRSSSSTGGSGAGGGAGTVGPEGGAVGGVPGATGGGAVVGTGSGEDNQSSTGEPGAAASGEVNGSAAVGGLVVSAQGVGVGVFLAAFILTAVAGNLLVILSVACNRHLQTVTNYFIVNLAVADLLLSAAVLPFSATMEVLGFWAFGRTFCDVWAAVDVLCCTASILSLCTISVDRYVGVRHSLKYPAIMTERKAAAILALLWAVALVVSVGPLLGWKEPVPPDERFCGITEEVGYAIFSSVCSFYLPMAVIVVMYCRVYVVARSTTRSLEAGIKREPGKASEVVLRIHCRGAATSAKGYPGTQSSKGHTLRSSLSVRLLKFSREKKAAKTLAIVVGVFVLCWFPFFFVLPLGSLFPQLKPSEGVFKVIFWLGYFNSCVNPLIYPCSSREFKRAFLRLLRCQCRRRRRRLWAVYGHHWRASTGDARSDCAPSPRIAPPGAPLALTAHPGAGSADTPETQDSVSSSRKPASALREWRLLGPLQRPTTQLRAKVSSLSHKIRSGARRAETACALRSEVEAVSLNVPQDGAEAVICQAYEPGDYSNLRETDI

[9] = target: Beta-2 adrenergic receptor (Homo sapiens, UniProt P07550); experiment: Binding affinity against adrenergic receptor subtype Beta-2 adrenergic receptor using [3H]DHA as radioligand
[10] = target: Beta-1 adrenergic receptor (Homo sapiens, UniProt P08588); experiment: Binding affinity against Beta-1 adrenergic receptor using [3H]DHA as radioligand
[11] = target: T8, Alpha-1B adrenergic receptor (Homo sapiens, UniProt P35368); experiment: Binding affinity against human adrenergic receptor subtype Alpha-1B adrenergic receptor using [3H]prazosin as radioligand
T8 sequence (P35368 whole entry): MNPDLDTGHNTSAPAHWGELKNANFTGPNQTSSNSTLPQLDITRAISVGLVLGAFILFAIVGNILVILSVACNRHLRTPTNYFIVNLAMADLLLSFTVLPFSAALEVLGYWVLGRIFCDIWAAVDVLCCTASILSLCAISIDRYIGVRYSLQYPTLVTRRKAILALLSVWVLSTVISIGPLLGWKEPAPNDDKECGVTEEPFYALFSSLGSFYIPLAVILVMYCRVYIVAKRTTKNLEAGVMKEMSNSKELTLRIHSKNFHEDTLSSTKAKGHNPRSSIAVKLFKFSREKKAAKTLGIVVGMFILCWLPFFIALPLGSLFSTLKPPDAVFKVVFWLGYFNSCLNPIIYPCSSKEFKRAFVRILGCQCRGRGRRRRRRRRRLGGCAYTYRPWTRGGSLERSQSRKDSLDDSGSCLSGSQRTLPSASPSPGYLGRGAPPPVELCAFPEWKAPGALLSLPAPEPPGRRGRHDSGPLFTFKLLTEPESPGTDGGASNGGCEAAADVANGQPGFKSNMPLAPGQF

D(1A) dopamine receptor, sequence (Q61616 whole entry): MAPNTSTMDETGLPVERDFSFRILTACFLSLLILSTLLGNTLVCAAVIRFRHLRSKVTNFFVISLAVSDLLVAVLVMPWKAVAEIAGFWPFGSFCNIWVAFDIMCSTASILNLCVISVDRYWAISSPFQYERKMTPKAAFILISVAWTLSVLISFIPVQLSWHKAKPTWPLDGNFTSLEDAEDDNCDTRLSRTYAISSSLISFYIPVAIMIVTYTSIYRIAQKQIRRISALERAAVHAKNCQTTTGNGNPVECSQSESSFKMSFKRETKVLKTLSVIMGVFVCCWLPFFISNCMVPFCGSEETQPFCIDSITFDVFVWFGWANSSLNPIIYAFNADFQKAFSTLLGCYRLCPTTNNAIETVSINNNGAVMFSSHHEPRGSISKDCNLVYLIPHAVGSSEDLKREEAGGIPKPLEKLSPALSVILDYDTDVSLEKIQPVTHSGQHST
Beta-1 adrenergic receptor, sequence (P08588 whole entry): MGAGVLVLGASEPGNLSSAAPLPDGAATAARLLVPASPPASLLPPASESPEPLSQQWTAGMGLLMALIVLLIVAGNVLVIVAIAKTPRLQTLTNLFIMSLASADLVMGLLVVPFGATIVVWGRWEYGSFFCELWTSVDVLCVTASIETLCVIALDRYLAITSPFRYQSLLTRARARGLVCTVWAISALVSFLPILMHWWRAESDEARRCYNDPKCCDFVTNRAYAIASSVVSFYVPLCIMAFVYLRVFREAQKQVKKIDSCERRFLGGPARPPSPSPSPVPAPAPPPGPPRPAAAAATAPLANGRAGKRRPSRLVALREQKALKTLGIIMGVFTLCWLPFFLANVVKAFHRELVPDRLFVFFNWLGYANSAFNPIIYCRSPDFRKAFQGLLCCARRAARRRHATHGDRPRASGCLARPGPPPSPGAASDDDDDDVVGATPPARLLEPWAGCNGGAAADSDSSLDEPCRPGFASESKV
D(2) dopamine receptor, sequence (P14416 whole entry): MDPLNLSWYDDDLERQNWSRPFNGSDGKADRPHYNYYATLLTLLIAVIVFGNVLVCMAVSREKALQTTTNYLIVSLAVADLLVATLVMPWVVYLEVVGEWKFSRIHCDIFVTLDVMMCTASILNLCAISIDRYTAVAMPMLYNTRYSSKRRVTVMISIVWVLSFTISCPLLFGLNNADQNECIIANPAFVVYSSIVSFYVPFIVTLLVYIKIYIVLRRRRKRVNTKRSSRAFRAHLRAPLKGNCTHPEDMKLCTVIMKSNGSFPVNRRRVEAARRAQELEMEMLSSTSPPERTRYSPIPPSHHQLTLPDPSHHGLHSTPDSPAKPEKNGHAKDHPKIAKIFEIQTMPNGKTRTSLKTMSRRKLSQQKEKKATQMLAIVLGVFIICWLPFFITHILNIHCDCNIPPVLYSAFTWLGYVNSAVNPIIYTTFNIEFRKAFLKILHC
5-hydroxytryptamine receptor 2A, sequence (Q75Z89 whole entry): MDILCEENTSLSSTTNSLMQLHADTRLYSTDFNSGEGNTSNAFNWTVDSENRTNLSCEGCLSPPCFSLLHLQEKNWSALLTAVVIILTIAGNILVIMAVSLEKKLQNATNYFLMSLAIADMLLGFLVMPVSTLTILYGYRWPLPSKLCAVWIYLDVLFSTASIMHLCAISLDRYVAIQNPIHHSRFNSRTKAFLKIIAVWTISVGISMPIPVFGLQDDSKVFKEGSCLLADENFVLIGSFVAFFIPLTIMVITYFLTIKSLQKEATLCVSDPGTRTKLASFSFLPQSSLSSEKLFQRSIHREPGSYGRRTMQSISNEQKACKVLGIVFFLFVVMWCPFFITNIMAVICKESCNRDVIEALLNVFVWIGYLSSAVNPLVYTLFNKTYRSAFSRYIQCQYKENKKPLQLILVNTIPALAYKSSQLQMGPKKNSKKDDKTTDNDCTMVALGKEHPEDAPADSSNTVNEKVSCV
Beta-2 adrenergic receptor, sequence (P07550 whole entry): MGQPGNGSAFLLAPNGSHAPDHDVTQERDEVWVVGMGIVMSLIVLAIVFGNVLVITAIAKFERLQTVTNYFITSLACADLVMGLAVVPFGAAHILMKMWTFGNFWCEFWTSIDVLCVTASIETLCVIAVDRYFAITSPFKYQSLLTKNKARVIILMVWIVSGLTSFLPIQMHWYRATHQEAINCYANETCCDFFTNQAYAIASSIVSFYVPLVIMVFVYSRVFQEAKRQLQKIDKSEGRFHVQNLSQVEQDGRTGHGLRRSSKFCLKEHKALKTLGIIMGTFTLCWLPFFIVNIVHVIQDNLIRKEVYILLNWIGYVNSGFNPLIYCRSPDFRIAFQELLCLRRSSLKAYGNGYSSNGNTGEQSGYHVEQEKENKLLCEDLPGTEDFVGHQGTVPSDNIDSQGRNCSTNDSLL

SMILES	Ki (D(2) dopamine receptor) [nM]	Ki [1] [nM]	Ki [2] [nM]	pED50 (Rattus norvegicus)	Ki [3] [nM]	Ki [4] [nM]	Ki (D(1A) dopamine receptor) [nM]	Ki [5] [nM]	Ki [6] [nM]	Kb [7] [nM]	Kb [8] [nM]	Ki [9] [nM]	Ki [10] [nM]	Ki [11] [nM]
COc1cccc2c1CC[C@H]1CN(CCn3c(=O)[nH]c4c(sc5cccnc54)c3=O)C[C@@H]21	19.7	0.97	83	5.33	16.6	3380	717	94.9	13.1	12.9	0.776	3870	10600	6.95
CCOc1ccccc1OCCN[C@H](C)Cc1ccc(OC)c(S(N)(=O)=O)c1 [TAMSULOSIN]		0.058		7.33	7.9			13.4	6.8	0.204				0.61
COc1cc2nc(N3CCN(C(=O)C4CCCO4)CC3)nc(N)c2cc1OC (stereo not given) [TERAZOSIN]		0.85		6.64				1500	7.7					
